Assay outcomes (PubChem)
Hits are enriched below; roughly 2.5% of the tested compounds scored in any of these assays.
TRPML3 ag: activates the human TRPML3 channel; HEK293 TRPML3-YFP, Fluo-8 calcium fluorescence; 100% = the carbachol control signal; activation, % at 3 µM; hit rate 0.29% among 220,000;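 active = activation above its plate's cutoff, the mean activation of the plate's test wells plus 3 SD, cut at about 12% in these data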;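 note: 0% = DMSO only wells and 100% = carbachol wells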
Target sequence (Q8TDD5 whole entry, looked up): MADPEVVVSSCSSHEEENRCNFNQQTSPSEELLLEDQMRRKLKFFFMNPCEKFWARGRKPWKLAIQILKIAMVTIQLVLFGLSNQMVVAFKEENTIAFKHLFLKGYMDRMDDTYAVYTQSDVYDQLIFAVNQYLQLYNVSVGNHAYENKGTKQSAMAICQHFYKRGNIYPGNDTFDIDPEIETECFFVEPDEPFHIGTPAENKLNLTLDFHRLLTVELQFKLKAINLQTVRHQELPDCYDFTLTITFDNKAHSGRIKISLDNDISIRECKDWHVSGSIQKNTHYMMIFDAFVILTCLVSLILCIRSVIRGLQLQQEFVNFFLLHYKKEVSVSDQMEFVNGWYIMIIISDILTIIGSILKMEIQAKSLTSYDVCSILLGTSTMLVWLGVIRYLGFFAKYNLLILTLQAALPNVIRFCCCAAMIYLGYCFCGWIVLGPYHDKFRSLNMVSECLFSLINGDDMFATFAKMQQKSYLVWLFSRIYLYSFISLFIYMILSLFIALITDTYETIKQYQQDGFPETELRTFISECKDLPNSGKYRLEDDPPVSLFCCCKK
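Test system – HEK293 line with stable expression of human TRPML3-YFP channel · Control set – carbachol 87 µM final as high control (100%), DMSO as low control (0%) · Signal – Fluo-8 calcium dye fluorescence, ex 470-495, em 515-575 nm · Incubation – 1-h 37 °C dye load, 5-s basal, 120-s post-compound reads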
CHO parental Ca: counter-screen: ATP calcium response change in parental CHO cells; parental CHO-K1, ATP-induced calcium, Fluo-8 fluorescence; inhibition, % at 5.6 µM; hit rate 0.63% among 330,000;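 active = inhibition above that plate's mean sample inhibition plus 3 SD, cut at about 26% in these data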;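 note: 0% = ATP-challenged DMSO wells and 100% = DMSO wells without ATP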
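Test system: untransfected parental CHO cell line. Compound: one dose, 5.6 µM nominal. Detection: intracellular calcium via Fluo-8 no-wash fluorescent dye. Measure: % inhibition. Benchmarks: ATP-challenged DMSO wells low, unchallenged DMSO wells high.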
TRPN1 ag: zebrafish TRPN1 (NompC) channel agonism. activation, % at 3 µM. HEK293 zebrafish TRPN1-YFP, Fluo-8 calcium fluorescence; 100% = response to 87 µM carbachol. AID 1424. hit rate 0.18% among 220,000;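 active = activation above its plate's cutoff, the mean activation of test wells on that plate plus 3 SD, cut at about 19% in these data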;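 note: 0% = DMSO alone and 100% = 87 µM carbachol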
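Control set: carbachol 87 µM as high control, DMSO as low control; system: HEK293 stable line with zebrafish TRPN1-YFP; read-out: % activation versus carbachol response; detection: intracellular calcium fluorescence with Fluo-8; doses: single test compound dose, 3 µM nominal, 0.3% DMSO; schedule: dye 1 h 37 °C plus 30 min RT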
OX1R antag-1: OX1R (human) antagonism. O43613. OX1R-expressing cells, FRET antagonist read-out. inhibition, % at 6.6 µM. hit rate 1.8% among 330,000; in the data active = inhibition mostly above about 38%, no sharp cut-off; inactive = mostly below about 40%;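 note: 0% = agonist challenge alone and 100% = reference antagonist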
OX1R antag-2: human HCRTR1 antagonism | hit rate 0.43% among 330,000 | CHO/OX1R cells, Fluo-8 calcium fluorescence, orexin A | inhibition, % at 5 µM;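 active = inhibition above its plate's threshold, mean inhibition of all tested compounds on the plate plus 3 SD, cut at about 37% in these data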;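 note: 0% = orexin A challenge wells and 100% = SB-334867-A antagonist wells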
Active calls of the source: *; . = no result shown.

SMILES | TRPML3 ag | CHO parental Ca | TRPN1 ag | OX1R antag-1 | OX1R antag-2
CCCCOc1ccc(S(=O)(=O)N2CCCCC2)cc1 | . | 42* | . | 4 | -21
O=C(CCl)NN1C(=O)NC(c2ccccc2)(c2ccccc2)C1=O | . | 2 | . | 36 | -14
Cc1cccc(C)c1NC(=O)COC(=O)c1ccc2c(c1)OCO2 | 1 | -6 | 1 | 11 | -19
COc1cccc(CN(C)C(=O)c2cccc(OCc3ccccc3)c2)c1 | . | -14 | . | 33 | -20
O=C(NCCc1c[nH]c2ccccc12)OCCCCOC(=O)NCCc1c[nH]c2ccccc12 | . | 31 | . | 61* | 61*
CCC(=O)N/N=C/c1ccc(-c2ccc([N+](=O)[O-])cc2)o1 | 0 | 1 | 1 | 42 | -7
Cc1cccn2c(=O)c3cc(C(=O)NCC4CCCO4)c(=N)n(CC4CCCO4)c3nc12 (centres undefined) | . | -16 | . | 63* | -21
O=C(CSc1nnc(Cn2nnc3ccccc32)o1)N(Cc1ccc(Cl)cc1)c1ccccc1 | 1 | 66* | 2 | 75* | 53*
CCOc1ccccc1N1C(=O)CN(Cc2ccc(OC)c(OC)c2)C1=S | . | -28 | . | 56* | -16
O=C(CN1C(=O)COc2ccc(S(=O)(=O)N3CCOCC3)cc21)NCc1ccccn1 | -1 | -8 | -1 | 3 | -18
COC(=O)CCNS(=O)(=O)c1ccc2nsnc2c1 | . | -5 | . | 63* | -13
O=C(N1CCCCCC1)N1CCN(S(=O)(=O)c2cccc([N+](=O)[O-])c2)CC1 | . | -12 | . | 52* | -19
CCOC(=O)C1(CC2CCCCO2)CCN(Cc2cc3ccccc3[nH]2)CC1 (centres undefined) | 24* | 36* | 30* | 9 | 53*
Clc1ccc2[nH]cc(-c3nnnn3-c3ccc4ccccc4c3)c2c1 | 0 | 57* | 0 | 54 | 30
CCOC(=O)c1cnn(-c2ccc([N+](=O)[O-])cc2)c1N | 1 | -12 | 2 | 22 | -12
O=C(c1c(F)cccc1F)N1CCN(CCOc2ccccc2)CC1 | . | -12 | . | -7 | -3
Cc1occc1C(=O)N/N=C/c1ccc(Cl)c([N+](=O)[O-])c1 | 0 | -12 | 1 | 64* | 10
Cc1c(C(=O)N/N=C/c2ccncc2)no[n+]1[O-] | 1 | 6 | 2 | 11 | -5
CC1=NNC(=O)/C1=C\c1cn(-c2ccccc2)nc1-c1cccs1 | 2 | 63* | 3 | 28 | 73*
CCC(=Nc1ccccc1)C1=C(O)CC(C)(C)CC1=O | 1 | . | 1 | . | .
COc1cc(OC)c(/C=C2\C(=O)Nc3ccccc32)c(OC)c1 | . | -8 | . | 41* | -14
CN(CCO)c1cc(Sc2nc3ccccc3s2)c2nonc2c1[N+](=O)[O-] | 1 | 88* | 1 | 67* | 70*
CCOc1ccccc1N1CC(C(=O)NC2CCCCCC2)CC1=O (centres undefined) | . | -9 | . | 2 | -26
CC(NC(=O)COC(=O)c1cn(-c2ccccc2)nc1-c1cccs1)c1ccccc1 (centres undefined) | -1 | -7 | 0 | 64* | 10
O=C(Nc1ccc2c(c1)OCO2)c1cc(-c2cccnc2)nc2ccccc12 | 0 | -11 | 0 | 37 | -18
SMILES | TRPML3 ag | CHO parental Ca | TRPN1 ag | OX1R antag-1 | OX1R antag-2
CC(=O)n1c2ccccc2c2c1c1ccccc1n2C | 0 | -20 | 0 | 61* | -1
O=C1NC(=O)C(Cc2cccc(Oc3ccccc3)c2)S1 (centres undefined) | . | -5 | . | 44* | -14
COc1ccc(OC)c(NC(=O)c2cccc(NC(=O)c3ccccc3)c2)c1 | . | -15 | . | 54* | -14
COc1ccc2nc(SCC(=O)NN)cc(C)c2c1 | 0 | -25 | -1 | 49* | 20
NC(=O)c1c(NC(=O)c2ccc(F)cc2Cl)sc2c1CCC2 | . | -16 | . | 44* | -16
CNC(=O)c1ccsc1NC(=O)c1sc2ccccc2c1Cl | 1 | 7 | 4 | 56* | -20
COc1cccc(/C=C/C(=O)Nc2cccc(C(C)=O)c2)c1OC | 1 | -9 | 2 | 15 | -20
CCCOc1ccc(C(=O)NC(=S)NNC(=O)c2c(-c3ccccc3)noc2C)cc1 | 52* | 39* | 99* | -3 | 70*
COc1ccc(CNCC(O)COc2cccc3c2OC(C)(C)C3)cc1 (centres undefined) | 0 | 0 | 1 | 13 | -14
CCOc1cc(/C=C\c2nc(O)c([N+](=O)[O-])c(=O)[nH]2)ccc1OC(C)C | . | -2 | . | 15 | -9
O=C1c2cccc3c(N4CCCCC4)ccc(c23)C(=O)N1c1ccccn1 | 6 | 31 | 7 | 48 | 51*
O=C(NCc1ccco1)c1ccc(Cl)nc1 | 0 | 5 | 1 | 12 | -2
O=c1[nH]nc(Cc2ccc(Cl)cc2)c2ccccc12 | 1 | -9 | 3 | 22 | -24
COC(=O)C1CCN(C(=O)COC(=O)CNS(=O)(=O)c2ccc(SC)c([N+](=O)[O-])c2)CC1 | . | -5 | . | 49 | -24
COc1ccc(OC)c(NC(=O)COC(=O)c2c3c(nc4ccccc24)CCCC3)c1 | 0 | 10 | -1 | 57* | 33
COc1cn(-c2ccccc2)nc1C(=O)Nc1ccc(C)cc1 | . | -25 | . | 28 | -18
CN1CCN(NC(=O)c2cc([N+](=O)[O-])cc([N+](=O)[O-])c2)CC1 | 2 | -9 | 1 | 71* | -4
O=C(Cn1nnc(-c2cc(C(F)(F)F)cc(C(F)(F)F)c2)n1)NNC(=S)Nc1ccc(Cl)cc1 | 1 | -12 | 1 | 4 | -15
CCOc1ccccc1NC(=O)C1CCCN(S(=O)(=O)c2cccc3cccnc23)C1 (centres undefined) | 0 | -32 | 0 | 38* | -23
C=CCNC(=S)NCC | 1 | 10 | 1 | -2 | 2
COc1ccc(CN(C)S(=O)(=O)c2nnc(NC(=O)c3ccccc3)s2)cc1OC | . | -9 | . | 22 | -8
CCN1C(=O)[C@H]2[C@@H](c3ccc(C)cc3)N3C(=O)N(c4cccc(F)c4)C(=O)[C@@]3(Cc3ccc(Cl)cc3)[C@H]2C1=O | . | -9 | . | 56* | -6
COc1ccccc1NC(=O)C/C(N)=N/OCC(=O)Nc1cccc(Cl)c1 | . | -14 | . | 7 | 3
CCC(CO)Oc1cc(NCc2ccccc2)c2ncn(C(C)C)c2c1 (centres undefined) | . | -20 | . | 14 | -24
Cc1ccc(NC(=O)Cn2c(C)cc(C)c(C#N)c2=O)c(Cl)c1 | 1 | -10 | 2 | 17 | -19
COc1cccc(/C=N/n2c(COc3ccccc3)n[nH]c2=S)c1 | . | -11 | . | 8 | -1
